Screening data from PubChem BioAssay.
Sampled rows, rich in hits. Any-hit rate of the full collection: about 5.7%.
SKKanGAS inh – blocks kanamycin growth of S. pyogenes SKKanGAS strain. BacTiter-Glo, 6 h. inhibition, % at 7.5 µM. actives 1.3% (n = 300,000). AID 1662;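 active = mean replicate score, as percent of positive control median, at least 50; inconclusive = mean below 50 but one replicate at or above 50; inactive = mean and every replicate below 50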;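 note: strain carries kanamycin resistance gene driven by streptokinase promoter and grows in 40 µg/ml kanamycin; loss of luminescence reflects streptokinase promoter inhibition or plain growth inhibition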
Beta apoptosis – beta cell apoptosis inhibition. actives 0.8% (n = 300,000). protection from apoptosis, % (concentration not given with the values). INS-1E cytokine-induced death, ATP luminescence, 48 h; percent of positive-control rescue, neutral wells zero;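 active = Every replicate reaches about 75%, or at least half do and their mean reaches it too, limit read from the data; inconclusive = At least half of replicates reach the limit but their mean does not; inactive = Under half of replicates reach the limit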;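 note: higher means more ATP so stronger rescue from cytokine killing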
T cruzi repl – T. cruzi replication inhibition. T. cruzi beta-gal in NIH3T3, luminescence, 90 h. AID 1885. inhibition, % (no concentration beside the values). actives 1.4% (n = 300,000);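 active = mean inhibition across valid replicates above about 55%, limit read from the data; inconclusive = mean below that limit but half or more replicates reach it; inactive = mean below it, under half of replicates reach it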;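 note: signal also drops with host cell toxicity which is not excluded here; higher percent means less beta-gal luminescence so fewer parasites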
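System: NIH/3T3 fibroblasts plus reporter T. cruzi. Medium: DMEM plus 2% FBS. Probe or stimulus: 5000 reporter trypomastigotes per well. Compound: single 50 nL compound addition per well in DMSO. Incubation: co-culture of at least 90 h after 3 h attachment. Detection: GalScreen β-gal luminescence, detergent lysis, 60 min. Evaluation: parasite load inhibition, %.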
Mdm2-MdmX inh – disrupts the human Mdm2-MdmX interaction. SaOS-2 split-luciferase Mdm2/MdmX complementation, luminescence. inhibition, % at 8 µM. actives 3% (n = 330,000);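 active = inhibition of at least 50% at 8 µM in the primary screen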
CSC inhib – cancer stem cell inhibition; cancer stem cell-like cells viability, luminescence; inhibition, % at 7.5 µM; actives 1.1% (n = 300,000); AID 2717; in the data active = inhibition above about 75%; inconclusive = no clear call, values can overlap the other calls; tested in HMLE shEcad cells
Calb FLC – affects C. albicans growth with fluconazole; C. albicans CaCi-2 (fluconazole-resistant clinical isolate) + fluconazole, Alamar Blue growth, 48 h; growth inhibition, % (test concentration not listed); actives 0.57% (n = 300,000); AID 1979;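 active = growth inhibition above about 58% in most replicates, limit read from the data, passing the limit was not always enough; inconclusive = exactly half the replicates above a set limit; inactive = most replicates below a set limit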;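 note: all wells also contain fluconazole at 8 µg/ml as a sub-toxic cotreatment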
Mdm2-MdmX conf – human Mdm2/MdmX binding inhibition, confirmed; shares compounds with Mdm2-MdmX inh; luminescent assay; inhibition, % at 8 µM; actives 55% (n = 10,000); AID 489028; in the data active = inhibition above about 40%
Full FLuc ctr – full-length luciferase inhibition in Mdm2/MdmX counter-screen; shares compounds with Mdm2-MdmX inh; SaOS-2 full-length luciferase counterscreen, luminescence; inhibition, % at 8 µM; actives 77% (n = 6,200); AID 504607;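 active = mean inhibition at 8 µM reaching about 37%, which flags the compound as non-specific, limit read from the data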;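 note: p53-null SaOS-2 cells with luciferase driven by a doxycycline-inducible promoter; compound on cells about two nights before reading with doxycycline added after day one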
Of the large screens only hits and unclear results are named; the others gave an inactive call (follow-up assays come after a bar, where shown).

CCCCn1c(=O)c(C(=O)N/N=C/c2ccc(F)cc2)c(O)c2ccccc21	none
OC(CNCCC(c1ccccc1)c1ccccc1)COc1ccccc1 (configuration not stated)	Mdm2-MdmX inh 70 | Mdm2-MdmX conf inactive
NC(N)=Nc1nc(-c2ccccc2)c2ccccc2n1	T cruzi repl 80.6, Mdm2-MdmX inh 62.3 (no result: Beta apoptosis) | Mdm2-MdmX conf inactive
CCN(c1ccccc1)S(=O)(=O)c1ccc(C(=O)NC2CCN(Cc3ccccc3)CC2)cc1	Beta apoptosis 84, Mdm2-MdmX inh 54 (no result: SKKanGAS inh, T cruzi repl, Calb FLC) | Mdm2-MdmX conf 55 | Full FLuc ctr 57
O=C1CCCCC1Sc1nnc(-c2ccc3c(c2)OCO3)o1 (configuration not stated)	Mdm2-MdmX inh 73 | Mdm2-MdmX conf 69 | Full FLuc ctr 90
C[C@H](CO)N1C[C@H](C)[C@@H](CN(C)S(=O)(=O)c2ccccc2)Oc2c(NC(=O)c3ccncc3)cccc2C1=O	none (no result: SKKanGAS inh, T cruzi repl, Calb FLC)
CCOc1ccc(S(=O)(=O)NCc2cccnc2)cc1NC(=O)c1ccccc1F	Mdm2-MdmX inh 59 | Mdm2-MdmX conf 57 | Full FLuc ctr 53
O=C(O)C1CC=C(Cl)CC1C(=O)NC1CCCCC1 (configuration not stated)	none
CC(=O)Nc1ccc(N(C(=O)CNC(=O)c2ccco2)C(C(=O)NC2CCCC2)c2ccco2)cc1 (configuration not stated)	none
CCN1C(=O)/C(=C/c2nc3ccccc3c(=O)[nH]2)c2ccccc21	none (no result: SKKanGAS inh, T cruzi repl, Mdm2-MdmX inh, Calb FLC)
O=[N+]([O-])c1cccc(C(=Nc2ccccc2)NO)c1	none
Cc1ccc(S(=O)(=O)N(Cc2cccc(F)c2)C(=O)N2CCN(C)CC2)cc1	none (no result: CSC inhib)
CCn1c(=O)c2c(cnn2C)c2ccccc21	Mdm2-MdmX inh 80.9 | Mdm2-MdmX conf inactive
ON=C1c2cc(OCCN3CCCCC3)ccc2-c2ccc(OCCN3CCCCC3)cc21	T cruzi repl 60.5, Mdm2-MdmX inh 96.7 | Mdm2-MdmX conf 70.0 | Full FLuc ctr 91.0
CCOC(=O)[C@@H]1[C@H]2COc3ccccc3[C@H]2N2C(=O)N(c3cccc(C)c3)C(=O)[C@]12C	none (no result: SKKanGAS inh, T cruzi repl, Calb FLC)
CCOC(=O)c1c(NC(=O)CSc2nnnn2-c2ccccc2OCC)sc2c1CC(C)(C)NC2(C)C	T cruzi repl 57, Mdm2-MdmX inh 58 | Mdm2-MdmX conf 41 | Full FLuc ctr 73
COc1ccc(CS(=O)(=O)/C(Cl)=C(/Cl)C(=O)Nc2ccc(OC)nc2)cc1	Mdm2-MdmX inh 94, CSC inhib 109 | Mdm2-MdmX conf 97 | Full FLuc ctr 51
COc1cccc(/C=N/NC(=O)C(=O)Nc2ccccc2OC(F)(F)C(F)F)c1O	Beta apoptosis 82, Mdm2-MdmX inh 62, CSC inhib 108, Calb FLC 109 | Mdm2-MdmX conf 75 | Full FLuc ctr inactive
COc1ccc(C(=O)NC(=S)NNC(=O)c2ccc3ccccc3n2)cc1	Mdm2-MdmX inh 55.7, Calb FLC 108.1 | Mdm2-MdmX conf inactive | Full FLuc ctr 52.1
COc1ccc(-c2nc(N)ncc2-c2ccc(OC)c(OC)c2)c(O)c1	none
COC(=O)[C@@]12CCCCN1[C@H](c1ccc(-c3ccccc3)c(OC)c1)[C@H]1C(=O)N(C)C(=O)[C@H]12	none (no result: SKKanGAS inh, T cruzi repl, CSC inhib, Calb FLC)
Cc1ccc(Cn2ccsc2=NC(=O)COC(=O)c2ccc(NC(=O)CC#N)cc2)cc1	none (no result: CSC inhib)
Cc1[nH]nc2ncc(C(=O)c3cc(F)ccc3O)cc12	Mdm2-MdmX inh 52 | Mdm2-MdmX conf inactive | Full FLuc ctr 61
COc1cc2nc(SCC(=O)c3ccc(Br)cc3)n3nc(C)nc3c2cc1OC	Mdm2-MdmX inh 65.2 | Mdm2-MdmX conf inactive
CCOc1cc(CNc2ccc(S(N)(=O)=O)cc2)cc(Cl)c1OC	none
CCN1CCc2c(sc(NC(=O)c3ccc(S(=O)(=O)N4CCOCC4)cc3)c2C(N)=O)C1	none
COc1cc(OC)cc(C(=O)Nc2ccccc2-c2nnn(CC(=O)Nc3cc(C)on3)n2)c1	Mdm2-MdmX inh 71 | Mdm2-MdmX conf inactive
O=C(CSc1nc(C(F)(F)F)cc(=O)[nH]1)Nc1ccc2c(c1)OCCO2	none (no result: Beta apoptosis)
O=C(C[C@@H]1C/C=C/CC[C@H](Cc2ccc(F)cc2)C(=O)OC[C@@H](Cc2ccccc2)NC1=O)N[C@H](CO)Cc1ccccc1	Beta apoptosis 124, Mdm2-MdmX inh 96, CSC inhib 105 (no result: SKKanGAS inh, T cruzi repl, Calb FLC) | Mdm2-MdmX conf 93 | Full FLuc ctr inactive
CCOc1ccc(C(=O)Nc2cccc(-c3nc4cccnc4o3)c2)cc1Cl	Mdm2-MdmX inh 56.5 | Mdm2-MdmX conf 54.5 | Full FLuc ctr 42.2
Cc1cc(C)c(NC(=O)COC(=O)COc2ccc3c(C)cc(=O)oc3c2)c(Cl)c1	none (no result: SKKanGAS inh, T cruzi repl, CSC inhib, Calb FLC)
CC(=O)Nc1nc2ccccc2n1Cc1ccccc1C	Mdm2-MdmX inh 79.3 (no result: CSC inhib) | Mdm2-MdmX conf 58.6 | Full FLuc ctr 71.0
COc1cc2c(c(OC)c1OC)-c1ccc(OC)c(=O)cc1[C@@H](N(C)CC#CCO)CC2	Mdm2-MdmX inh 51 | Mdm2-MdmX conf 53 | Full FLuc ctr 117
CCN(CC)CCNC(=O)C1CCN(S(=O)(=O)c2c(C)noc2/C=C/c2ccccc2F)CC1	Mdm2-MdmX inh 56 | Mdm2-MdmX conf inactive
CCOC(=O)[C@H]1[C@H]2COc3cc(OC)ccc3[C@@H]2N2C(=O)c3c(C)cc(C)cc3NC(=O)[C@@]12C	none (no result: SKKanGAS inh, T cruzi repl, CSC inhib, Calb FLC)
O=C(Nn1cnc2ccccc2c1=O)c1c(F)cccc1F	none
CCOC(=O)c1ccccc1NC(=O)Cn1c(-c2nonc2N)nc2ccccc21	Mdm2-MdmX inh 60.7 | Mdm2-MdmX conf 55.2 | Full FLuc ctr 77.2
C/C(Cn1cnc([N+](=O)[O-])n1)=N\NC(=O)c1ccc(F)cc1	none
COc1ccccc1/C=N/NC(=O)CSc1ccc2ccccc2n1	none
COc1ccc(S(=O)(=O)NNc2nc(C)cc(C)n2)cc1[N+](=O)[O-]	none
CC(C)C(=O)OC/C(O)=C(\C#N)c1nc2ccccc2[nH]1	none (no result: CSC inhib)
COc1ccc(N(CC(=O)NCc2ccco2)C(=O)CCC(=O)Nc2nccs2)cc1	none
CCOC(=O)c1c(C)[nH]c(C)c1C(=O)CSc1nc2ccccc2c(=O)n1-c1ccc(CC)cc1	Beta apoptosis 110, Mdm2-MdmX inh 56 | Mdm2-MdmX conf inactive | Full FLuc ctr 96
O=C(O)C1C2C=CC(O2)C1C(=O)Nc1cccc(C(F)(F)F)c1 (configuration not stated)	none
